Data published in ChEMBL document CHEMBL1153864, “Phase transfer catalyzed synthesis of bis-quinolines: antileishmanial activity in experimental visceral leishmaniasis and in vitro antibacterial evaluation” (Eur J Med Chem, 2009).
Converted amounts (≈) assume the structure as drawn. The source made the active and inactive calls. The rule behind the calls is not given here.

Columns and labels:
Leishmania donovani [1] = assay: Antileishmanial activity against Leishmania donovani MHOM/IN/1983/AG83 promastigotes infected BALB/c mouse assessed as reduction in liver parasite burden at 5.5 mg/kg, ip administered two times per week for 4 weeks relative to control; type: functional; parameters: scale not given: the % may be the effect or the level left; conditions: route intraperitoneal
Method in brief: (§1)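 BALB/c mice (4-6 weeks) were infected iv with 2 × 10^7 freshly transformed promastigotes. One month later, groups were dosed ip in 0.2% Tween 80 in PBS (0.02 M), twice weekly for one month (8 doses); controls got vehicle only. Mice were killed one month post-treatment and spleen and liver were weighed. Parasite load came from Giemsa impression smears as organ weight (mg) × amastigotes per cell nucleus × 2 × 10^5. Values are mean ± S.E. of 5 mice; unpaired t-test.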

Leishmania donovani [2] = assay: Antileishmanial activity against Leishmania donovani MHOM/IN/1983/AG83 promastigotes infected BALB/c mouse assessed as liver weight at 12.5 mg/kg, ip administered two times per week for 4 weeks; type: functional; conditions: route intraperitoneal; method in brief: as §1
Staphylococcus aureus [3] = assay: Antibacterial activity against Staphylococcus aureus ML6 at 25 ug/ml after 24 hrs by agar dilution method; type: functional; conditions: ML6, 24 h
Method in brief: (§2)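 Agar dilution MIC. Compound dissolved in sterile 0.2% DMSO, diluted in distilled water and mixed into molten nutrient agar (pH 7.2–7.4) at 5, 10, 25, 50; plate with 0.2% DMSO as control. Gram-positives grown 18 h in nutrient broth, Gram-negatives in peptone water. Stationary-phase suspension set to 0.5 McFarland, diluted 1:100, spot-inoculated at about 10^5 CFU per loopful. Plates held 24 h at 37 °C (up to 72 h if needed). MIC is the lowest level with no growth.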

Staphylococcus aureus [4] = assay: Antibacterial activity against Staphylococcus aureus ML6 at 50 ug/ml after 24 hrs by agar dilution method; type: functional; conditions: ML6, 24 h; method in brief: as §2
Staphylococcus aureus [5] = assay: Antibacterial activity against Staphylococcus aureus ML145 at 25 ug/ml after 24 hrs by agar dilution method; type: functional; conditions: ML145, 24 h; method in brief: as §2
Bacillus licheniformis = assay: Antibacterial activity against […] Bacillus licheniformis NCTC 10341 after 24 hrs by agar dilution method; type: functional; conditions: NCTC 10341, 24 h; method in brief: as §2
Salmonella typhimurium [6] = assay: Antibacterial activity against Salmonella Typhimurium NCTC 74 at 5 ug/ml after 24 hrs by agar dilution method; type: functional, organism-based; conditions: Salmonella enterica subsp. enterica serovar Typhimurium; method in brief: as §2
Salmonella typhimurium [7] = assay: Antibacterial activity against Salmonella Typhimurium NCTC 74 at 10 ug/ml after 24 hrs by agar dilution method; type: functional, organism-based; conditions: Salmonella enterica subsp. enterica serovar Typhimurium; method in brief: as §2
Salmonella typhimurium [8] = assay: Antibacterial activity against Salmonella Typhimurium NCTC 74 after 24 hrs by agar dilution method; type: functional, Salmonella enterica subsp. enterica serovar Typhimurium; conditions: Salmonella enterica, NCTC 74, 24 h; method in brief: as §2
Shigella dysenteriae [9] = assay: Antibacterial activity against Shigella dysenteriae 6 NCTC 100/54 after 24 hrs by agar dilution method; type: functional; conditions: 6 NCTC 100/54, 24 h
Escherichia coli [10] = assay: Antibacterial activity against Escherichia coli K-12 Row at 50 ug/ml after 24 hrs by agar dilution method; type: functional; method in brief: as §2
Escherichia coli [11] = assay: Antibacterial activity against Escherichia coli ATCC 25938 at 25 ug/ml after 24 hrs by agar dilution method; type: functional, organism-based; method in brief: as §2
Vibrio cholerae [12] = assay: Antibacterial activity against Vibrio cholerae 569B at 5 ug/ml after 24 hrs by agar dilution method; type: functional, organism-based
Vibrio cholerae [13] = assay: Antibacterial activity against Vibrio cholerae 582 after 24 hrs by agar dilution method; type: functional; conditions: Vibrio cholerae, 582, 24 h
Proteus mirabilis [14] = assay: Antibacterial activity against Proteus mirabilis 7 at 5 ug/ml after 24 hrs by agar dilution method; type: functional, organism-based; method in brief: as §2
Proteus mirabilis [15] = assay: Antibacterial activity against Proteus mirabilis 7 at 10 ug/ml after 24 hrs by agar dilution method; type: functional, organism-based; method in brief: as §2
Proteus mirabilis [16] = assay: Antibacterial activity against Proteus mirabilis 7 at 25 ug/ml after 24 hrs by agar dilution method; type: functional, organism-based; method in brief: as §2
Staphylococcus aureus [17] = assay: Antibacterial activity against Staphylococcus aureus ML145 ug/ml after 24 hrs by agar dilution method; type: functional; conditions: ML145, 24 h; method in brief: as §2
Pseudomonas aeruginosa [18] = assay: Antibacterial activity against Pseudomonas aeruginosa ATCC 27853 at 10 ug/ml after 24 hrs by agar dilution method; type: functional, organism-based; method in brief: as §2
Pseudomonas aeruginosa [19] = assay: Antibacterial activity against Pseudomonas aeruginosa ATCC 27853 at 50 ug/ml after 24 hrs by agar dilution method; type: functional; conditions: ATCC 27853, 24 h; method in brief: as §2
Pseudomonas aeruginosa [20] = assay: Antibacterial activity against Pseudomonas aeruginosa ATCC 27853 after 24 hrs by agar dilution method; type: functional; conditions: ATCC 27853, 24 h; method in brief: as §2
Shigella dysenteriae [21] = assay: Antibacterial activity against Shigella dysenteriae 7 NCTC 519/66 at 5 ug/ml after 24 hrs by agar dilution method; type: functional, organism-based
Shigella dysenteriae [22] = assay: Antibacterial activity against Shigella dysenteriae 7 NCTC 519/66 at 50 ug/ml after 24 hrs by agar dilution method; type: functional; conditions: 7 NCTC 519/66, 24 h
Leishmania donovani [23] = assay: Antileishmanial activity against Leishmania donovani MHOM/IN/1983/AG83 promastigotes assessed as induction of vacuolization at 11.5 ug/ml after 2 hrs by transmission electron microscopy; type: functional, organism-based
Method in brief: (§3)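 Log-phase promastigotes, grown at 22 °C in M199 with 10% FBS, were exposed for 2 h to the compound; controls received 0.1% DMSO alone. Cells were then sectioned, stained on copper grids with uranyl acetate and lead acetate for 10-15 min each, and examined by TEM for ultrastructural changes.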

Leishmania donovani [24] = assay: Antileishmanial activity against Leishmania donovani MHOM/IN/1983/AG83 promastigotes assessed as induction of membrane blebbing at 11.5 ug/ml after 2 hrs by transmission electron microscopy; type: functional, organism-based; method in brief: as §3
Leishmania donovani [25] = assay: Antileishmanial activity against Leishmania donovani MHOM/IN/1983/AG83 promastigotes assessed as induction of chromatin condensation at 11.5 ug/ml after 2 hrs by transmission electron microscopy; type: functional, organism-based
[26] = Down regulation of IL6 release Leishmania donovani MHOM/IN/1983/AG83 infected bacterial liposaccharide-stimulated golden Syrian hamster peritoneal macrophages; type: functional, cell-based; conditions: Mesocricetus auratus; Macrophage
[27] = Down regulation of TNFalpha release Leishmania donovani MHOM/IN/1983/AG83 infected bacterial liposaccharide-stimulated golden Syrian hamster peritoneal macrophages; type: functional, cell-based; conditions: Mesocricetus auratus; Macrophage
Leishmania donovani [28] = assay: Antileishmanial activity against Leishmania donovani MHOM/IN/1983/AG83 promastigotes infected BALB/c mouse assessed as spleen weight at 12.5 mg/kg, ip administered two times per week for 4 weeks; type: functional; conditions: route intraperitoneal; method in brief: as §1
[29] = Toxicity against golden Syrian hamster peritoneal macrophages; type: cell-based, Mesocricetus auratus; conditions: macrophage

Q: With `Clc1ccc(OCOc2ccc(Cl)c3cccnc23)c2ncccc12` as the molecule, how does the Activity (Leishmania donovani [1]) read?
A: 78%

Q: What about the Activity (Leishmania donovani [2]) of the same molecule?
A: 900 mg

Q: What about the inhibition at 25 µg/mL (Staphylococcus aureus [3]) of the same molecule?
A: 100%

Q: And the inhibition at 50 µg/mL (Staphylococcus aureus [4])?
A: 100%

Q: What about the inhibition at 25 µg/mL (Staphylococcus aureus [5]) of the same molecule?
A: 100%

Q: And the MIC (Bacillus licheniformis)?
A: 50 µg/mL (≈ 135 µM)

Q: And the Activity (Salmonella typhimurium [6])?
A: inactive

Q: And the Activity (Salmonella typhimurium [7])?
A: inactive

Q: What about the MIC (Salmonella typhimurium [8]) of the same molecule?
A: 50 µg/mL (≈ 135 µM)

Q: And the MIC (Shigella dysenteriae [9])?
A: 50 µg/mL (≈ 135 µM)

Q: And the inhibition at 50 µg/mL (Escherichia coli [10])?
A: 100%

Q: What about the Activity (Escherichia coli [11]) of the same molecule?
A: inactive

Q: And the Activity (Vibrio cholerae [12])?
A: inactive

Q: What about the MIC (Vibrio cholerae [13]) of the same molecule?
A: 5 µg/mL (≈ 13.5 µM)

Q: And the Activity (Proteus mirabilis [14])?
A: inactive

Q: And the Activity (Proteus mirabilis [15])?
A: inactive

Q: What about the Activity (Proteus mirabilis [16]) of the same molecule?
A: inactive

Q: What about the MIC (Staphylococcus aureus [17]) of the same molecule?
A: 5 µg/mL (≈ 13.5 µM)

Q: And the Activity (Pseudomonas aeruginosa [18])?
A: inactive

Q: And the inhibition at 50 µg/mL (Pseudomonas aeruginosa [19])?
A: 100%

Q: And the MIC (Pseudomonas aeruginosa [20])?
A: 25 µg/mL (≈ 67.3 µM)

Q: And the Activity (Shigella dysenteriae [21])?
A: inactive

Q: And the inhibition at 50 µg/mL (Shigella dysenteriae [22])?
A: 100%

Q: What about the Activity (Leishmania donovani [23]) of the same molecule?
A: Active

Q: And the Activity (Leishmania donovani [24])?
A: Active

Q: And the Activity (Leishmania donovani [25])?
A: Active

Q: And the Activity [26]?
A: Active

Q: What about the Activity [27] of the same molecule?
A: Active

Q: What about the Activity (Leishmania donovani [28]) of the same molecule?
A: 90 mg

Q: And the Activity [29]?
A: > 80 µg/mL
